NPY Y2 blocker: blocks the human neuropeptide Y Y2 receptor; NPY-Y2 expressing cells, antagonist mode; inhibition, % at 2.7 µM; actives 0.99% (n = 140,000); AID 793; in the data active means inhibition above about 17%
NPY-Y1 antag: NPY-Y1 (human) receptor antagonism | HEK293-CNG Y1 cells, membrane potential fluorescence; NPY at EC95, then isoproterenol | inhibition, % at 3.6 µM | actives 1% (n = 200,000);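 active means inhibition above the campaign mean inhibition of all tested compounds plus 3 SD, cut at about 20% in these data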
Target sequence (P25929 whole entry, looked up): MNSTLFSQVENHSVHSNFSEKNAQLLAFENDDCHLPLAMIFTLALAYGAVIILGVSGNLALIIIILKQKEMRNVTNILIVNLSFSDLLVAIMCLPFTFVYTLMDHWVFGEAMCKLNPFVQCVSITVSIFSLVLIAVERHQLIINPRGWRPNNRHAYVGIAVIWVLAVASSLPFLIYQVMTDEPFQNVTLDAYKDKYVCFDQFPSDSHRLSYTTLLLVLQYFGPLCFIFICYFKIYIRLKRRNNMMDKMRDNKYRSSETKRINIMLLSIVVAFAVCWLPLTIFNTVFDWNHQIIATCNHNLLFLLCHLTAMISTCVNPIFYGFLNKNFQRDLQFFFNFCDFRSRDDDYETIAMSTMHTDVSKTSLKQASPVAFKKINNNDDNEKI
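Material: HEK293 Y1/CNG channel cell line; also added: NPY (25 nM), isoproterenol (1 µM), Ro 20-1724 (25 µM); doses: one concentration, 3.6 µM, in 0.4% DMSO; schedule: compound incubation 1 h at room temperature, readout 45 min post-stimulation; technique: membrane potential fluorescence; measure: fluorescence ratio normalized to % inhibition between controls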
NPY2 pot ag: potentiates or activates human NPY-Y2 receptor | activation, % at 3.6 µM | P49146 | cells expressing NPY-Y2, potentiator/agonist read-out | actives 0.45% (n = 220,000); in the data active means activation above about 27%;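 further: cells stimulated with NPY near EC25 plus isoproterenol at EC100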
NPY1 pot ag: potentiates or activates human NPY-Y1 receptor. NPY-Y1 expressing cells, potentiator/agonist activation. activation, % at 3.6 µM. actives 0.37% (n = 220,000); in the data active means activation above about 33%, passing the limit was not always enough;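 further: cells stimulated with NPY at EC10 then isoproterenol at EC100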
NPY-Y1 pot conf: human NPY-Y1 potentiation or agonism, confirmation; activation, % at 3.6 µM; actives 20% (n = 280); cell-based NPY-Y1 potentiator/agonist assay; shares compounds with NPY1 pot ag; in the data active means activation above about 45%;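 further: cells challenged with NPY at its EC10 plus isoproterenol stimulus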
NPY-Y2 counter: NPY-Y2 potentiation or agonism as NPY-Y1 counter-screen; shares compounds with NPY1 pot ag; HEK293-CNG cells, membrane-potential fluorescence (FLIPR), 1536-well; activation, % at 3.6 µM; actives 20% (n = 280); AID 1649; in the data active means activation above about 33%
NPY-Y1 ag: counter-screen for NPY-Y1 potentiators: agonists of human NPY-Y1; actives 50% (n = 280); HEK293 Y1-CNGC, membrane potential fluorescence, agonist mode; shares compounds with NPY1 pot ag; activation, % at 3.6 µM;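 active means percent activation above the mean of DMSO-only control wells plus 3 SD of those wells, cut at about 18% in these data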;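 further: cells challenged with isoproterenol plus Ro 20-1724 with no NPY in test wells; Y1 agonism lowers isoproterenol-driven cAMP and reduces probe fluorescence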
NPY-Y2 agonist: counter-screen for NPY-Y1 potentiators or agonists: agonists of NPY-Y2; HEK293 Y2-CNGC, membrane potential fluorescence, agonist mode; activation, % at 3.6 µM; shares compounds with NPY1 pot ag; actives 67% (n = 280);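 active means activation above the solvent-only control wells' mean plus 3 SD, cut at about 11% in these data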;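 further: agonism lowers cAMP so well fluorescence drops in active wells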
CNGC counter: CNG channel inhibition, counter-screen for NPY-Y1 potentiators; HEK293-CNG parental, isoproterenol cAMP, membrane potential fluorescence; actives 42% (n = 280); AID 1704; inhibition, % at 3.6 µM; shares compounds with NPY1 pot ag;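 active means inhibition above the mean of stimulated solvent-only control wells plus 3 SD, cut at about 22% in these data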
Large screens that a line does not name were inactive (follow-up assays come after a bar, where shown). A selection: hits, their analogues and other compounds. The true share with any hit is near 1.8%.

Cc1cccc(Nc2c(-c3ccc(O)cc3)nc3ncccn23)c1	NPY1 pot ag 40 (no result: NPY Y2 blocker) | NPY-Y1 pot conf inactive | NPY-Y2 counter inactive | NPY-Y1 ag inactive | NPY-Y2 agonist 31 | CNGC counter 23
CCN1CCC(NC(=O)Nc2cccc(C(F)(F)F)c2)CC1	NPY1 pot ag 36 (no result: NPY Y2 blocker) | NPY-Y1 pot conf inactive | NPY-Y2 counter inactive | NPY-Y1 ag inactive | NPY-Y2 agonist inactive | CNGC counter inactive
O=C(CN1CCN(S(=O)(=O)c2ccc(Br)cc2)CC1)N/N=C/c1ccncc1	none (no result: NPY Y2 blocker, NPY-Y1 antag)
COc1ccc(CN2C(=O)c3ccccc3C2C(=O)NCC2CCCO2)c(OC)c1 (stereo unspecified)	none
Cc1cc(F)ccc1S(=O)(=O)Nc1ccccc1C(=O)NCc1cccnc1	none (no result: NPY Y2 blocker)
CCN1CCCC1CNC(=O)c1ccc(Sc2ccccc2Cl)c([N+](=O)[O-])c1 (stereo unspecified)	NPY1 pot ag 36 (no result: NPY Y2 blocker) | NPY-Y1 pot conf inactive | NPY-Y2 counter inactive | NPY-Y1 ag 23 | NPY-Y2 agonist 30 | CNGC counter 34
Cc1cccc(NC(=O)C2CCN(S(=O)(=O)c3cccc4nsnc34)CC2)n1	none
Cc1ccc(O)c(-c2cc3ccccc3[nH]2)c1	NPY1 pot ag 47 | NPY-Y1 pot conf inactive | NPY-Y2 counter inactive | NPY-Y1 ag 38 | NPY-Y2 agonist 42 | CNGC counter 31
COC(=O)c1sccc1NC(=O)/C=C/c1c(Cl)cccc1Cl	none
COCCNC(=O)c1cc(S(=O)(=O)N2CCOCC2)ccc1SCc1cccc(OC)c1OC	none (no result: NPY Y2 blocker)
COC(=O)/C=C1\N/C(=N\c2nc(C)cc(C)n2)N(c2ccc(C)c(C)c2)C1=O	none
COc1ccc(N(CCCN2C(=O)c3cccc4cccc(c34)C2=O)C(=O)c2ccncc2)cc1	NPY1 pot ag 42.4 (no result: NPY Y2 blocker) | NPY-Y1 pot conf inactive | NPY-Y2 counter inactive | NPY-Y1 ag inactive | NPY-Y2 agonist inactive | CNGC counter inactive
CN(C(=O)c1cccs1)c1ccc(OCC(=O)Nc2ccc(C(=O)O)cc2)cc1	none (no result: NPY Y2 blocker, NPY-Y1 antag)
CCCC(=O)Nc1ccccc1NC(=O)c1ccc(OC)cc1	none (no result: NPY Y2 blocker)
CCn1nc(CC(=O)Nc2nnc(CC(=O)N3CCOCC3)s2)c2ccccc2c1=O	none
Brc1cccc(CNc2nc3ccccc3n2CCN2CCCCC2)c1	none (no result: NPY Y2 blocker, NPY-Y1 antag)
C/C(=N\Nc1ccc(C(=O)c2c(C)cc3ccccn23)cc1[N+](=O)[O-])c1ccc(O)cc1	NPY1 pot ag 62 (no result: NPY Y2 blocker, NPY-Y1 antag) | NPY-Y1 pot conf inactive | NPY-Y2 counter inactive | NPY-Y1 ag inactive | NPY-Y2 agonist 12 | CNGC counter inactive
Cn1c(C(C#N)C2=C(Cl)C(=O)N(c3ccccc3)C2=O)nc2ccccc21 (stereo unspecified)	NPY1 pot ag 36 | NPY-Y1 pot conf 71 | NPY-Y2 counter 60 | NPY-Y1 ag 83 | NPY-Y2 agonist 72 | CNGC counter 58
COc1ccc(-c2nc(C#N)c(NCCCN(C)C)o2)cc1OC	none
COc1ccccc1N1CCN(CC(=O)Nc2ccc(CN3CCCCC3)cc2)CC1	none
O=C(O)/C=C/c1ccc(S(=O)(=O)NCc2ccco2)cc1	NPY1 pot ag 64.3 (no result: NPY Y2 blocker) | NPY-Y1 pot conf inactive | NPY-Y2 counter inactive | NPY-Y1 ag inactive | NPY-Y2 agonist inactive | CNGC counter inactive
CCOC(=O)Cn1nnc(-c2cccc(OC)c2)n1	none
CC(C)c1ccc2c(c1)CCC1C(C)(CN)CCCC21C (stereo unspecified)	NPY1 pot ag 47 (no result: NPY Y2 blocker, NPY-Y1 antag) | NPY-Y1 pot conf 48 | NPY-Y2 counter 42 | NPY-Y1 ag 34 | NPY-Y2 agonist 40 | CNGC counter inactive
COc1ccc(-n2nc3ccc(NS(C)(=O)=O)cc3n2)cc1Cl	NPY1 pot ag 42.1 | NPY-Y1 pot conf inactive | NPY-Y2 counter inactive | NPY-Y1 ag 45.5 | NPY-Y2 agonist 15.9 | CNGC counter inactive

High-throughput results deposited in PubChem BioAssay by The Scripps Research Institute Molecular Screening Center.
